One experiment has as its system HCT-116. Nature of the experiment: Antiproliferation activity against human colon cancer cell line (HCT116). The class given is functional, cell-based. The gist of the method: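 HCT-116 cells seeded at 5000 cells/cm² in F12 with 10% FCS, 2 mM L-glutamine and penicillin/streptomycin, 37 °C, 5% CO₂. Next day, dilutions from a 10 mM DMSO stock were added to duplicate wells. After 72 h, cells were trypsinized and counted on a Multisizer 3 counter. Counts were expressed as % of untreated control wells, and IC50 was taken from a sigmoidal fit.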

The target in the next experiment is T1, Aurora kinase A (Homo sapiens, UniProt O14965).
T1 sequence (O14965 whole entry): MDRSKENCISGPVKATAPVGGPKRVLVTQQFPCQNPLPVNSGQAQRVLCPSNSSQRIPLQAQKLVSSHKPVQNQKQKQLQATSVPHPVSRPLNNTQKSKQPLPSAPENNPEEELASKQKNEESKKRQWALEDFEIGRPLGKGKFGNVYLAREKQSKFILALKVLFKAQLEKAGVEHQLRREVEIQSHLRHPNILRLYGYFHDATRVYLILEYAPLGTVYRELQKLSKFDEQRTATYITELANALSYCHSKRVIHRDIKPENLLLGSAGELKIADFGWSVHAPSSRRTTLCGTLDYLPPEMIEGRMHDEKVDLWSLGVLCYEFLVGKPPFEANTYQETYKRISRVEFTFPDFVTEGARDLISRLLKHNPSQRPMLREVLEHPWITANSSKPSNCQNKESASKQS
Briefly: Inhibition of Aurora kinase A. The method in brief:
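GST-fused Aurora-A was made in insect cells and purified by GST affinity and gel filtration. Compounds were tested as 3-fold dilutions from 10 to 0.0005 µM. Reactions were stopped with EDTA and excess ATP, and substrate phosphorylation was read by streptavidin SPA bead counting.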

Experiment [1] concerns the target T2, Aurora kinase B (Homo sapiens, UniProt Q96GD4). Nature of the experiment: Inhibitory activity against Aurora kinase B.
Experiment [2] deals with T3, Aurora kinase C (Homo sapiens, UniProt Q9UQB9).
T3 sequence (Q9UQB9 whole entry): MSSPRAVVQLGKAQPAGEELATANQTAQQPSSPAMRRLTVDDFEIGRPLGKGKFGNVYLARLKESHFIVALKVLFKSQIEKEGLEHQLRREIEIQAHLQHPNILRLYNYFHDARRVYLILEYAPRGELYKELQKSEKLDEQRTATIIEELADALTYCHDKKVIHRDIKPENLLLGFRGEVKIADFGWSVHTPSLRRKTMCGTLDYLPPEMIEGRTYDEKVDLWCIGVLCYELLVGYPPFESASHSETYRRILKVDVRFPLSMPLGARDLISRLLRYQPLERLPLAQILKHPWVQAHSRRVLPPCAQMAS
Nature of the experiment: Inhibitory activity against Aurora kinase C.

In experiment [3] the target is T3, Aurora kinase C. Nature of the experiment: Inhibition of Aurora kinase C.
Experiment [4] deals with T2, Aurora kinase B. Briefly: Inhibition of Aurora kinase B.
The next experiment has as its system HL-60. Briefly: Antiproliferation activity against human HL-60 cell line.
A further experiment relates to HT-29. Briefly: Antiproliferation activity against HT-29 cell line (HT-29). As to conditions: Homo sapiens.
The next experiment relates to HeLa. Briefly: Antiproliferation activity against HeLa cell line. As to conditions: Homo sapiens.
The test system of another experiment is A2780. Briefly: cells. As to conditions: Homo sapiens.

The structures appear in SMILES notation.

T2 sequence (Q96GD4 whole entry): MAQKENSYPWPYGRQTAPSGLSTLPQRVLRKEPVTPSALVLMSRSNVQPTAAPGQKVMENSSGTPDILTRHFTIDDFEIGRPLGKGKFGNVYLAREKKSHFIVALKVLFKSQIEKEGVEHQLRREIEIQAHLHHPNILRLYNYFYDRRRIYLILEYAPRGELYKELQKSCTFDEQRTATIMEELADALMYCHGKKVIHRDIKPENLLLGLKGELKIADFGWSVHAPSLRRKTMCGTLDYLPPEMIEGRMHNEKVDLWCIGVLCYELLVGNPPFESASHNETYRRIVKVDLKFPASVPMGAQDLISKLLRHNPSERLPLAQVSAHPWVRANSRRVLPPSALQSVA

Broadly, the IC50 is the point on the concentration scale where inhibition reaches its midpoint. Low values mean greater potency in that assay, high ones weaker potency in that assay. Consider `CCc1cccc(CC)c1NC(=O)N1Cc2n[nH]c(NC(=O)c3ccc(C(C)(C)C)cc3)c2C1`, for which the figures for the IC50 in the experiment on HCT-116 and at Aurora kinase A were 2200 nM and 100 nM, respectively.
In the case of `CC(C)(C)c1ccc(C(=O)Nc2n[nH]c3c2CN(C(=O)c2ccco2)C3)cc1`, the results for the IC50 in the experiment on HCT-116 and at Aurora kinase A were 2100 nM and 41 nM, respectively.
Take `CC(C)(C)c1ccc(C(=O)Nc2n[nH]c3c2CN(C(=O)Cc2ccccc2)C3)cc1`: the IC50 worked out at 3000 nM with HCT-116 and 130 nM against Aurora kinase A.
As to `CC(C)(C)c1ccc(C(=O)Nc2[nH]nc3c2CN(C(=O)Cc2ccsc2)C3)cc1`, the IC50 in the experiment with HCT-116 is 2000 nM; against Aurora kinase A it was 5 nM.
For `CN1CCN(c2ccc(C(=O)Nc3[nH]nc4c3CN(C(=O)Cc3ccsc3)C4)cc2)CC1`, the values for the IC50 with HCT-116 and against Aurora kinase A were 570 nM and 65 nM, respectively.
Turning to `CN1CCN(c2ccc(C(=O)Nc3n[nH]c4c3CN(C(=O)c3ccco3)C4)cc2)CC1`, the IC50 is 900 nM in the experiment on HCT-116 and 160 nM against Aurora kinase A.
`CCc1cccc(CC)c1NC(=O)N1Cc2n[nH]c(NC(=O)c3ccc(N4CCN(C)CC4)cc3)c2C1` [PHA-680632]: the IC50 at Aurora kinase B [1] was determined as 135 nM; in the experiment on HCT-116 it was 45 nM; against Aurora kinase C [2], 120 nM; against Aurora kinase C [3] it was 120 nM; against Aurora kinase B [4], 135 nM; with HL-60, 130 nM. Also, the IC50 came out at 80 nM in the experiment with HT-29, 410 nM with HeLa and 110 nM in the experiment with A2780.

Source of the values: ChEMBL document CHEMBL1143616, “Potent and selective Aurora inhibitors identified by the expansion of a novel scaffold for protein kinase inhibition” (J Med Chem, 2005).
